Reference: paper PMC7101055 (ACS Chemical Neuroscience, 2020)
Entries after “also recorded” stand apart in the source; their conditions may differ. Where two headings read alike, the source gives them in different places.

Key:
[1] = pH 7.2; cited from earlier work
[2] = UV-vis spectra in KMOPS buffer pH 7.2; assay type: physicochemical; conditions: for ε365 / ε405: 0.1 mM in KMOPS buffer; for ε365: 365 nm; for ε405: 405 nm; for λmax: 0.1 mM solution in KMOPS buffer
[3] = 1PE photolysis at 365 and 405 nm; assay type: physicochemical; conditions: for Φu(365) quantum yield of photolysis / sensitivity (ε365Φu): 365 nm; for Φu(365) quantum yield of photolysis / Φu(405) quantum yield of photolysis: 0.1 mM in KMOPS buffer; for Φu(365) quantum yield of photolysis / sensitivity (ε365Φu) / Φu(405) quantum yield of photolysis / sensitivity (ε405Φu): pH 7.2; for sensitivity (ε365Φu) / sensitivity (ε405Φu): KMOPS buffer; for Φu(405) quantum yield of photolysis / sensitivity (ε405Φu): 405 nm; for yield of DA or sulpiride released (365 nm): photolysis at 365 nm; for yield of DA or sulpiride released (365 nm) / yield of DA or sulpiride released (405 nm): measured by HPLC, KMOPS pH 7.2; for yield of DA or sulpiride released (405 nm): photolysis at 405 nm
Method in brief: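 Test compound at 0.1 mM in KMOPS buffer (100 mM KCl, 10 mM MOPS, adjusted to pH 7.2 with KOH), irradiated with one-photon light. Released dopamine quantified by HPLC to give chemical yield.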

[4] = 2-photon excitation; assay type: physicochemical; conditions: excitation at 740 nm, KMOPS buffer pH 7.2
Method in brief: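 Two-photon uncaging of test compound in KMOPS buffer (100 mM KCl and 10 mM MOPS, brought to pH 7.2 with KOH), with excitation at 740 nm.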

[5] = Spontaneous hydrolysis in the dark, buffer, by HPLC; assay type: physicochemical; conditions: 100-μM solution in KMOPS buffer pH 7.2, HPLC
[6] = molecular target: T1, D2 receptors on substantia nigra dopamine neurons (Mus musculus, UniProt P61168); assay type: cell-based
[7] = molecular target: T1, D2 receptors on substantia nigra dopamine neurons; assay type: cell-based; conditions: CyHQ-sulpiride 5 μM, 1 s flash; quinpirole 300 nM or dopamine 1 μM
[8] = test system: D2 receptor; conditions: cited from earlier work
[9] = molecular target: human D2 receptors; conditions: cited from earlier work
[10] = molecular target: rat D2 receptors; conditions: cited from earlier work

T1 sequence (P61168 whole entry): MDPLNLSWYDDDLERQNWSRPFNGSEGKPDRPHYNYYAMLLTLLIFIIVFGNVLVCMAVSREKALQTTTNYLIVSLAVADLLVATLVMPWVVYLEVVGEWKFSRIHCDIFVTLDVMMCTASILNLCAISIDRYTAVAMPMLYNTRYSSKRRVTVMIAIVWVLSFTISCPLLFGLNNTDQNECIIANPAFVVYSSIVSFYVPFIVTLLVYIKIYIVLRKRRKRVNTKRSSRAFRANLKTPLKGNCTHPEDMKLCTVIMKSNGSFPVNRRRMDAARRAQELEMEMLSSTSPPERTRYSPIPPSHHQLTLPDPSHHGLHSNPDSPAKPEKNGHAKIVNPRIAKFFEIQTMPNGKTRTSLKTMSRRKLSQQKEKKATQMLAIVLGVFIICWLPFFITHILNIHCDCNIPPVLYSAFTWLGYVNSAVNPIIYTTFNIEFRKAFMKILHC

Compound | ε365 [2] [M^–1 cm^–1] | ε405 [2] [M^–1 cm^–1] | λmax [2] [nm] | Φu(365) quantum yield of photolysis [3] | sensitivity (ε365Φu) [3] | Φu(405) quantum yield of photolysis [3] | sensitivity (ε405Φu) [3] | yield of DA or sulpiride released (365 nm) [3] [%] | yield of DA or sulpiride released (405 nm) [3] [%] | δu 2-photon uncaging action cross-section [4] | dark stability: no spontaneous hydrolysis in the dark observed within the time given [5] [h] | further results
COc1cc(C(Oc2ccc(CNC(=O)CCCC/C=C/C(C)C)cc2OC)C(=O)O)c([N+](=O)[O-])cc1OC (stereo not drawn) |  |  |  |  |  |  |  |  |  |  |  | decomposition in the dark in 24 h [1]: 1.7%
N#Cc1c(O)ccc2ccc(COc3ccc(CCN)cc3OCc3ccc4ccc(O)c(C#N)c4n3)nc12 [(CyHQ)2-O,O-DA, 2,2′-(((4-(2-Aminoethyl)-1,2-phenylene)bis(oxy))bis(methylene))bis(7-hydroxyquinoline-8-carbonitrile)] | 5480 | 324 | 364 | 0.19 | 1044 | 0.19 | 61 | 16 | 15 | 0.12 GM | 100 | chemical yield of dopamine ([3]; range over 365 and 405 nm photolysis): 15–16%; photochemical quantum yield ([3]; wavelength not stated in the sentence (1PE)): 0.19
NCCc1ccc(O)c(O)c1 [dopamine] |  |  |  |  |  |  |  |  |  |  |  | rise time of current from 10 to 90% of the peak ([6]; iontophoretically applied dopamine (1 M, 10 ms 100 nA pulse)): 270 ms; rise time of current from 10 to 90% of the peak ([6]; synaptically released dopamine (IPSC, single stimulation)): 141 ms; time constant of decay τ of D2 current after CyHQ-sulpiride photolysis [7]: 307 ms; koff [8]: 1.69 min^–1
CCN1CCCC1CNC(=O)c1cc(S(N)(=O)=O)ccc1OC (stereo not drawn) [sulpiride] |  |  |  |  |  |  |  |  |  |  |  | effect on CyHQ-O-DA flash response ([6]; sulpiride 500 nM, CyHQ-O-DA 150 μM): all response was blocked; reversal of the dark current produced by CyHQ-O-DA ([6]; sulpiride 1 μM, CyHQ-O-DA 1 mM in the dark): unable to fully reverse the effect; Ki [9]: 9.4 nM; Ki [10]: 6.9 nM
(8-Cyano-7-hydroxyquinolin-2-yl)methyl(3,4-dihydroxyphenethyl)carbamate [CyHQ-N-DA] | 6700 | 251 | 364 | 0.19 | 1283 | 0.20 | 50 | 60 | 49 | did not photolyze through 2PE; also recorded: n.p. ^c | 24 | 
